Compounds with a hit are over-represented: about 4.8% of the library has one in this group of screens.
UCH37 DUB inh: inhibitors of human UCH37 deubiquitinase, primary screen, biochemical, Ub-AMC cleavage, fluorescence. Ubiquitin carboxyl-terminal hydrolase isozyme L5 (Homo sapiens), Q9Y5K5. purified proteasome/UCH37. inhibition, % (concentration not given with the values). actives 0.33% (n = 330,000);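 active means mean inhibition over replicate wells above about 20%, limit read from the data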
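Assay system: Proteasome-bound UCH37. Buffer or medium: pH 7.4 Tris-HCl (50 mM) with ovalbumin, ATP-MgCl2, DTT. Incubation: 30 min preincubation with enzyme, 25 min cleavage at room temperature. Measured by: fluorescence, ex 355 nm, em 460 nm. Read-out basis: percent inhibition. Control set: wells without proteasome as full block, compound-free enzyme plus substrate as uninhibited.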
PAFAH1B2 inh: PAFAH1B2 enzyme inhibitors, primary screen, biochemical, fluorescence polarization, human; Platelet-activating factor acetylhydrolase IB subunit alpha2 (Homo sapiens), P68402; recombinant PAFAH1B2, FP-rhodamine activity probe; inhibition, % at 3.39 µM; actives 1.2% (n = 340,000);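 active means inhibition above the mean of all tested compounds plus 3 SD, cut at about 24% in these data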
Target sequence (P68402 whole entry, looked up): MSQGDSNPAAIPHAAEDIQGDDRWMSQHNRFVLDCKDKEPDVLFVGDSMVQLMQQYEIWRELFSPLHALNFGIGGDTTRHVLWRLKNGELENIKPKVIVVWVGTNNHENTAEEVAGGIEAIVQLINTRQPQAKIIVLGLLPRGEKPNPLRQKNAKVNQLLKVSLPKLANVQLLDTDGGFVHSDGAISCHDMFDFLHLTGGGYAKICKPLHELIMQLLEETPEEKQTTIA
NR3A LBD binder: binders of NR3A ligand-binding domain, primary screen, biophysical, differential scanning fluorimetry, uHTS; Tm shift relative to glycine control, % at 25 µM; NR3A LBD differential scanning fluorimetry, Tm shift; 0% = protein alone, 100% = glycine-bound protein; actives 2.5% (n = 340,000); AID 1259313, 2017; Glutamate receptor ionotropic, NMDA 3A (GRIN3A) ligand-binding domain;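 active means melting temperature shift of at least 10% of the positive control shift, at one fixed dose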
PAFAH2 FP inh: PAFAH2 enzyme inhibitors, primary screen, biochemical, fluorescence polarization, human; inhibition, % at 3.39 µM; recombinant PAFAH2, FP-rhodamine activity probe; actives 0.99% (n = 340,000); Platelet-activating factor acetylhydrolase 2, cytoplasmic (Homo sapiens), Q99487;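 active means inhibition above the mean over all tested compounds plus 3 SD, cut at about 30% in these data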;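 further: inhibitors block probe labeling of enzyme so polarization drops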
PAFAH1B3 inh: PAFAH1B3 enzyme inhibitors, primary screen, biochemical, fluorescence polarization, human | inhibition, % at 3.39 µM | Platelet-activating factor acetylhydrolase IB subunit alpha1 (Homo sapiens), Q15102 | actives 0.28% (n = 340,000) | recombinant PAFAH1B3, FP-rhodamine probe;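 active means inhibition above the screen-wide average of all tested compounds plus 3 SD, cut at about 25% in these data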
Target sequence (Q15102 whole entry, looked up): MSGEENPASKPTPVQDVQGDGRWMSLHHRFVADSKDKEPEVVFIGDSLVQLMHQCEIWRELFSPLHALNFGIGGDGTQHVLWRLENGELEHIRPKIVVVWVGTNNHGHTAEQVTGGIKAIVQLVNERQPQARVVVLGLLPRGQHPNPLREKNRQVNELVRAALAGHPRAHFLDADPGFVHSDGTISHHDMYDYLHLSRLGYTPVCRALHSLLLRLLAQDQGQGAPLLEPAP
pPAFAH inh: pPAFAH enzyme inhibitors, primary screen, biochemical, fluorescence polarization, human; Platelet-activating factor acetylhydrolase (Homo sapiens), Q13093; recombinant pPAFAH, FP-rhodamine probe fluorescence polarization; inhibition, % at 3.39 µM; actives 1.5% (n = 330,000); AID 463082, 2010;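 active means inhibition above the mean inhibition across the screen plus 3 SD, cut at about 25% in these data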;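 further: inhibitors block binding of the rhodamine activity-based probe so polarization drops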
Hits are given with their value; - = inactive; . = not tested or not shown.

SMILES	UCH37 DUB inh	PAFAH1B2 inh	NR3A LBD binder	PAFAH2 FP inh	PAFAH1B3 inh	pPAFAH inh
O=c1oc(Cl)c(Cl)c2ccccc12	.	-	-	35	-	-
COC(=O)CCCN1C(=O)NC(c2ccc(-c3ccccc3)cc2)C(C(=O)OCc2ccccc2)=C1C (centres undefined)	-	-	-	-	-	27
Oc1ccc(N=Cc2ccc(OCc3ccccc3)cc2)cc1	-	-	10.5	-	28.2	-
Clc1nccnc1NN=Cc1ccc(Br)cc1	-	.	.	.	.	.
Cc1ccc(CNC(=O)c2cc(-c3cc(C)cc(C)c3O)n[nH]2)cc1	-	-	11	-	-	-
COC(=O)c1ccc(COc2ccc(C=NNC(N)=S)cc2)o1	-	.	.	.	.	.
CC(=O)OCC(=O)Nc1ccc(C(C)=O)cc1	-	-	-	-	-	-
COc1c(C=NNC(=O)c2ccccc2O)c(CCN(C)C(C)=O)cc2c1OCO2	-	.	.	.	.	.
Oc1ccc(/C=N/N2CCN(C3c4ccccc4-c4ccccc43)CC2)c(O)c1	.	-	11	-	-	-
CC1Cc2ccccc2N1C(=O)CSc1nnc2c(n1)[nH]c1ccc(F)cc12 (centres undefined)	-	-	22.2	-	-	-
Cc1cc(C(=O)NN=Cc2ccccc2[N+](=O)[O-])c(C)o1	-	.	.	.	.	.
O=C(COc1ccc(Cl)cc1Cl)NN=CCCc1ccccc1	-	.	.	.	.	.
COc1cccc(-c2noc(Cn3nc(C)c([N+](=O)[O-])c3C)n2)c1	24.4	-	-	-	-	-
Cc1ccnc(NC(=O)/C=C/c2ccccc2Cl)c1	-	-	20	-	-	-
Cc1ccc(Oc2ccc(C=NO)cn2)cc1	-	.	.	.	.	.
COc1ccccc1NC(=O)CCN1C(=O)C2CC=C(Cl)CC2C1=O (centres undefined)	-	-	-	-	-	-
COc1ccc(C=NNC(=O)c2ccccc2O)cc1Cn1cc(Cl)cn1	-	.	.	.	.	.
CC1(C)CC(=O)CC(=NNC(=O)COc2ccc3ccccc3c2Br)C1	-	.	.	.	.	.
CCOc1ccccc1C=Nn1c(COc2ccccc2)n[nH]c1=S	-	.	.	.	.	.
COc1ccc(C(=O)Nc2ccc(C(=O)Nc3cccc(C)c3)cc2)cc1	-	-	14	-	-	-
COc1cc(C=NN2CCN(c3ccc(Cl)cc3)CC2)cc(OC)c1OC(C)=O	-	.	.	.	.	.
CCn1ncc(C=NNC(=O)Cc2ccc([N+](=O)[O-])cc2)c1C	-	.	.	.	.	.
COc1ccc(-c2c(=O)n(OCc3nc4ccccc4[nH]3)c3ccccc3[n+]2[O-])cc1	-	-	-	-	-	-
O=C(NN=Cc1ccc(OCCCF)cc1)c1cc(OCC(F)(F)F)ccc1OCC(F)(F)F	-	.	.	.	.	.
C/C(=N\Nc1ccc([N+](=O)[O-])cc1)c1ccc(N)cc1	.	-	11.1	-	-	-
SMILES	UCH37 DUB inh	PAFAH1B2 inh	NR3A LBD binder	PAFAH2 FP inh	PAFAH1B3 inh	pPAFAH inh
Cn1c(=O)c2c(nc(N3CCc4ccccc4C3)n2Cc2ccccc2F)n(C)c1=O	-	-	-	-	-	-
O=C(NCC1CCCO1)C(=O)NN=Cc1ccc2c(c1)OCO2 (centres undefined)	-	.	.	.	.	.
c1cnc2ncc3sccc3c2c1	28.2	-	-	-	-	-
CC(=O)C1=C(O)C(=O)N(Cc2cccnc2)C1c1ccc(Cl)cc1 (centres undefined)	-	-	-	-	-	-
O=C(Oc1cc2oc(=O)cc(-c3ccccc3)c2cc1Cl)C1CCCCC1	-	47.4	-	-	-	-
CCc1nnc(NC(=O)CSc2sc3c(O)cc(=O)[nH]c3c2C#N)s1	-	-	-	-	-	31.8
O=C(Nc1ccc2c(c1)CCC2)Nc1ccccc1Cl	-	-	10.1	-	-	-
COc1cc(/C=C(\C#N)c2nc3ccccc3o2)ccc1O	-	-	15.5	-	-	-
Cc1ccc(S(=O)(=O)Oc2ccc(C3C4=C(CCCC4=O)N(CCC(=O)O)C4=C3C(=O)CCC4)cc2Cl)cc1	-	39.3	-	-	-	-
O=C(O)c1ccc(CNC(=O)c2ccccc2NC(=O)c2cccc([N+](=O)[O-])c2)cc1	-	-	-	-	-	-
COc1ccccc1N1CCN(Cc2cc(Br)c(O)c3ncccc23)CC1	-	-	-	-	-	29.8
CC1=CC2=NC(=O)/C(=C\c3cc(C)n(-c4ccc(F)cc4)c3C)C(=N)N2O1	-	-	-	-	-	-
O=C(NCCN1C(=O)S/C(=C\c2ccccc2)C1=O)C1CCN(S(=O)(=O)c2cccs2)CC1	-	-	15	-	-	-
Cc1ccc(S(=O)(=O)N2CCOCC2)cc1NC(=O)COC(=O)COc1ccccc1[N+](=O)[O-]	-	-	-	-	-	-
Cc1c(Cl)cccc1NC(=O)CCN1C(=O)C2CC=CCC2C1=O (centres undefined)	-	-	11	-	-	-
Clc1ccccc1Cn1c(/C=C/c2ccco2)nc2ccccc21	-	-	-	-	-	31
CC1=C(C)C(=NOS(=O)(=O)c2ccc(C)cc2)C=CC1=O	-	.	.	.	.	.
O=C(COC(=O)C1CCC(=O)N1)Nc1cccc([N+](=O)[O-])c1 (centres undefined)	.	-	-	-	-	-
COc1ccccc1C(=O)NCC(=O)NN=Cc1ccncc1	30	.	.	.	.	.
O=C(O)c1ccc(C=NNC(=O)c2ccc(NS(=O)(=O)c3cccs3)cc2)cc1	-	.	.	.	.	.
Cc1nnc(SCC(=O)N2CCN(S(=O)(=O)c3ccc(Cl)cc3)CC2)[nH]c1=O	-	29.6	-	-	-	-
CS(=O)(=O)N(Cc1ccc(C(=O)NN=C2CCCCCC2)cc1)c1ccccc1	-	-	12.7	-	-	-
CCOc1cc(C=NN=Cc2ccc(O)c(OCC)c2)ccc1O	-	.	.	.	.	.
COc1cc(C(=O)Nc2ccc3c(c2)Cc2cc(NC(=O)c4cc(OC)c(OC)c(OC)c4)ccc2-3)cc(OC)c1OC	-	-	23.7	-	-	-
